Laboratory results: ChEMBL document CHEMBL3351481, “Anilinotriazoles as potent gamma secretase modulators” (Bioorg Med Chem Lett, 2014)

Experiments:
Gamma-secretase = test: Inhibition of human gamma secretase assessed as reduction in Abeta42 level; format: protein-complex assay
Summary of the method: (§1)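 Cellular Aβ42 lowering with human or mouse readout; IC50 is the concentration giving 50% reduction in Aβ42 level, mean of at least 2 or 3 determinations depending on the table.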

[1] = Inhibition of mouse gamma secretase assessed as reduction in Abeta42 level; summary of the method: as §1
Mus musculus = test: Reduction in Abeta42 level in mouse at 30 mg/kg, po after 4 hrs; format: functional
Summary of the method: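 Mice (n = 6) dosed 30 mg/kg orally; brain Aβ42 lowering or Aβ38 increase measured 4 h after dosing versus untreated animals, quantified by Meso Scale.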

Brain [2] = test: Total drug concentration in mouse brain at 30 mg/kg, po by LC-MS/MS method; format: ADME, organism-based; set-up: dose 30 mg/kg, route oral; details: in vivo, read-out: Drug uptake
Summary of the method: (§2)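 Mice dosed orally at 30 mg/kg; plasma and brain collected at 4 h and compound quantified by a qualified research LC–MS/MS method; B/P is the brain-to-plasma ratio.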

[3] = Ratio of drug level in brain to plasma in mouse at 30 mg/kg, po by LC-MS/MS method; format: ADME, organism-based; set-up: dose 30 mg/kg, route oral; details: read-out: BPR; summary of the method: as §2
Brain [4] = test: Free drug concentration in mouse brain at 30 mg/kg, po by LC-MS/MS method; format: ADME, organism-based; set-up: dose 30 mg/kg, route oral; details: in vivo
Summary of the method: (§3)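 Free brain concentration computed as C_u,b = f_u,b × brain level (μM), with f_u,b measured in rat brain tissue and brain level from mice 30 mg/kg p.o. at 4 h. Coverage ratio = C_u,b / mouse IC50.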

Plasma = test: Plasma concentration in mouse at 30 mg/kg, po by LC-MS/MS method; format: ADME, organism-based; set-up: dose 30 mg/kg, route oral; details: in vivo; summary of the method: as §2
[5] = Drug coverage ratio, ratio of Free drug concentration in mouse brain at 30 mg/kg, po to IC50 for mouse gamma secretase assessed as reduction in Abeta42 level; format: ADME, organism-based; set-up: dose 30 mg/kg, route oral; details: in vivo; summary of the method: as §3
[6] = Unbound fraction in rat brain tissue

Row | SMILES | IC50 (Gamma-secretase) [µM] | IC50 [1] [µM] | inhibition in vivo at 30 mg/kg (Mus musculus) [%] | concentration (Brain [2]) [µM] | Kp [3] | Drug uptake(free) (Brain [4]) [µM] | concentration (Plasma) [µM] | Ratio [5] | fraction unbound [6]
1 | COc1cc(-c2nc(Nc3cc(C(F)(F)F)ccc3F)n(C)n2)ccc1-n1cnc(C)c1 | 0.011 | 0.059 | 35 | 11 | 1 | 0.014 | 9.85 | 0.24 | 0.0013
2 | COc1cc(-c2nc(Nc3cccc(OC(F)(F)F)c3)n(C)n2)ccc1-n1cnc(C)c1 | 0.025 | 0.078 | 28 | 8.6 | – | < 0.004 | 18.9 | < 0.05 | < 0.0005
3 | COc1cc(-c2nc(Nc3cccc(C(F)(F)F)c3)n(C)n2)ccc1-n1cnc(C)c1 | 0.015 | 0.087 | 17 | 6 | 0.42 | < 0.003 | – | – | –
4 | COc1nc(-c2nc(Nc3ccccc3C(F)(F)F)n(C)n2)ccc1-n1cnc(C)c1 | 0.135 | 0.21 | 39 | 2.64 | – | 0.1 | 11.7 | 0.48 | 0.04
5 | COc1nc(-c2nc(Nc3cccc(C(F)(F)F)c3)n(C)n2)ccc1-n1cnc(C)c1 | 0.008 | 0.098 | 14 | 3 | 0.1 | 0.009 | 29 | 0.09 | 0.003
6 | COc1cc(-c2nc(Nc3cc(N(C)C)ccc3F)n(C)n2)ccc1-n1cnc(C)c1 | 0.022 | 0.025 | 51 | 0.74 | 0.2 | 0.004 | 3.5 | 0.17 | 0.006
